Experimental data taken from ChEMBL document CHEMBL3098122, “Synthesis, biological activity and structure-activity relationships of new benzoic acid-based protein tyrosine phosphatase inhibitors endowed with insulinomimetic effects in mouse C2C12 skeletal muscle cells” (Eur J Med Chem, 2014).
Activity calls are given as the source filed them. The rule behind the calls is not given here.

What was measured:
[1] = molecular target: T1, Tyrosine-protein phosphatase non-receptor type 1 (Mus musculus) (UniProt P35821); experiment: Inhibition of PTP1B in mouse C2C12 cells assessed as increase of insulin receptor beta phosphorylation at 25 uM after 90 mins; assay type: cell-based
T1 sequence (whole entry): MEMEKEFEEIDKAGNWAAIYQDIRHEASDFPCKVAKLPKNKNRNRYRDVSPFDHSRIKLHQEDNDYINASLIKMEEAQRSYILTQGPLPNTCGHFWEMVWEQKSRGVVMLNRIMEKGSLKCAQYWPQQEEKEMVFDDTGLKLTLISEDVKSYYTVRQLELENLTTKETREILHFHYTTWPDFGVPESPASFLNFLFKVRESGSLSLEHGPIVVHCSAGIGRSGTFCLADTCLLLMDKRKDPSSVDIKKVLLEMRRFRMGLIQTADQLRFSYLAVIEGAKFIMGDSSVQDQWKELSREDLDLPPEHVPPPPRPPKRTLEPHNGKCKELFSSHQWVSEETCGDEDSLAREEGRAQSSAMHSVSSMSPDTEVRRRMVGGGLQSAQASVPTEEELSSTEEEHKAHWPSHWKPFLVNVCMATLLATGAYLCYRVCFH
Procedure, shortened: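 Differentiated, 20 h serum-starved C2C12 myotubes exposed to 25 µM compound (DMSO 1.2% final) for 90 min at 37 °C, insulin 10 nM 30 min as positive control; lysates run on SDS-PAGE, Western blot for phospho-insulin receptor β with actin loading control, densitometry; three replicates, p<0.05 versus control.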

[2] = molecular target: T2, Low molecular weight phosphotyrosine protein phosphatase (Homo sapiens, UniProt P24666); experiment: Inhibition of human recombinant LMW-PTP IF1 expressed in Escherichia coli TB1 using p-nitrophenylphosphate as substrate
T2 sequence (P24666 whole entry): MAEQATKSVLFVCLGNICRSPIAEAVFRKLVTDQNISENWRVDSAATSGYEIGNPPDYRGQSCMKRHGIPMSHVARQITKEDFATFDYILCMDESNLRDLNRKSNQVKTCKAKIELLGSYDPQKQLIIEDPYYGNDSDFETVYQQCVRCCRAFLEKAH

[3] = species on record: Homo sapiens; experiment: Selectivity ratio of IC50 for human recombinant LMW-PTP IF2 to IC50 for human recombinant LMW-PTP IF1
[4] = species on record: Homo sapiens; experiment: Selectivity ratio of IC50 for TC-PTP (unknown origin) to IC50 for human recombinant PTP1B
Procedure, shortened: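 Commercial T-cell PTP assayed on p-nitrophenylphosphate at 37 °C, pH 7.0 β,β-dimethylglutarate buffer with 1 mM EDTA and 5 mM DTT; stopped with 1 M KOH, absorbance at 400 nm; IC50 from ratio of activity with and without inhibitor versus inhibitor concentration. Ratio lines pair this with recombinant human PTP1B measured the same way.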

[5] = species on record: Homo sapiens; experiment: Selectivity ratio of IC50 for human recombinant LMW-PTP IF2 to IC50 for human recombinant PTP1B
[6] = molecular target: T3, Tyrosine-protein phosphatase non-receptor type 1 (Homo sapiens) (UniProt P18031); experiment: Reversible inhibition of human recombinant PTP1B expressed in Escherichia coli TB1 using p-nitrophenylphosphate as substrate assessed as residual activity at 25 times IC50 after 1 hr measured after 400 fold dilution
T3 sequence (whole entry): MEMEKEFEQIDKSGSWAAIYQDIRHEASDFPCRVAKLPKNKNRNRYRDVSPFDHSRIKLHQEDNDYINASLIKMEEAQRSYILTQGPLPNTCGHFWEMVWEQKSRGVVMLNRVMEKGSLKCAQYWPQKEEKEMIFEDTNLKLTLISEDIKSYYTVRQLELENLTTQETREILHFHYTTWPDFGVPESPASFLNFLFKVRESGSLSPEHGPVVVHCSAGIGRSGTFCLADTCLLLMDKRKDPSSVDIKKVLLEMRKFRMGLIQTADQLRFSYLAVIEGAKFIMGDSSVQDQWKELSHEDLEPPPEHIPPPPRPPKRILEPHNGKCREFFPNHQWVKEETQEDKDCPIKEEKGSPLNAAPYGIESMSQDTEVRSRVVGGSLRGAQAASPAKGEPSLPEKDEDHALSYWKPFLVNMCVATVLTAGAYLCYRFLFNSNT
Procedure, shortened: (§1)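 Reversibility: PTP1B preincubated 1 h at 37 °C with at least 25-fold […], DMSO in controls; mixture then diluted 400-fold in assay buffer and residual activity measured on p-nitrophenylphosphate; three replicates, mean ± SE.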

[7] = Cytotoxicity against mouse C2C12 cells expressing PTP1B, TC-PTP, LMW-PTP and insulin receptor assessed as cell viability after 2 hrs by MTT assay; assay type: cell-based; design: concentration or dose not given beside the values; details: read-out: Activity
Procedure, shortened: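 C2C12 myoblasts differentiated 4 days in DMEM with 2% horse serum, serum-starved 20 h; myotubes then given MTT (0.5 mg/ml final) for 2 h at 37 °C, lysed in DMSO, formazan read at 570 nm; three replicates relative to control.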

[8] = molecular target: T4, Tyrosine-protein phosphatase non-receptor type 1 (Homo sapiens, UniProt P18031); experiment: Inhibition of human recombinant PTP1B expressed in Escherichia coli TB1 using p-nitrophenylphosphate as substrate
T4 sequence (P18031 whole entry): T3 sequence (whole entry)

[9] = molecular target: T4, Tyrosine-protein phosphatase non-receptor type 1; experiment: Competitive inhibition of human recombinant PTP1B expressed in Escherichia coli TB1 using p-nitrophenylphosphate as substrate by Double reciprocal plot analysis
Procedure, shortened: (§2)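 PTP1B (human, GST fusion from pGEX-2T in E. coli TB1, thrombin-cleaved, gel-filtered) assayed at 37 °C, pH 7.0 β,β-dimethylglutarate buffer with 1 mM EDTA and 5 mM DTT, p-nitrophenylphosphate at seven final concentrations (0.5–25 mM) with increasing inhibitor; KOH-stopped, A400. Inhibition type from double reciprocal plots; Ki from apparent Km vs inhibitor concentration; triplicate initial rates.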

[10] = species on record: Homo sapiens; experiment: Selectivity ratio of IC50 for human recombinant LMW-PTP IF1 to IC50 for human recombinant PTP1B
[11] = molecular target: T5, Tyrosine-protein phosphatase non-receptor type 2 (Homo sapiens, UniProt P17706); experiment: Inhibition of TC-PTP (unknown origin) purchased from New England Biolabs using p-nitrophenylphosphate as substrate
T5 sequence (P17706 whole entry): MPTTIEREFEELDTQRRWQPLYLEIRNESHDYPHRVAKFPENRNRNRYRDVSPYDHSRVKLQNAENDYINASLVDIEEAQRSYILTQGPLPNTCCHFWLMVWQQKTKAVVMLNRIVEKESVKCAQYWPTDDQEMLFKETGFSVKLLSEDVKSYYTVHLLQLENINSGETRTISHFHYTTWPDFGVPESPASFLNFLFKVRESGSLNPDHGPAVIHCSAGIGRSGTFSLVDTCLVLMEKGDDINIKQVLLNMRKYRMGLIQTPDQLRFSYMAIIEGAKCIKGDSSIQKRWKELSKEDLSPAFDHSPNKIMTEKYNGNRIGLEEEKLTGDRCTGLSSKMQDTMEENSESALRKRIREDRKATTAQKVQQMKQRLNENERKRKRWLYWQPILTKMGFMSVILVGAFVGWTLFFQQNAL

[12] = molecular target: T2, Low molecular weight phosphotyrosine protein phosphatase; experiment: Inhibition of human recombinant LMW-PTP IF2 expressed in Escherichia coli TB1 using p-nitrophenylphosphate as substrate
[13] = molecular target: T4, Tyrosine-protein phosphatase non-receptor type 1; experiment: Mixed type inhibition of human recombinant PTP1B expressed in Escherichia coli TB1 using p-nitrophenylphosphate as substrate by Double reciprocal plot analysis; procedure, shortened: as §2
[14] = molecular target: T3, Tyrosine-protein phosphatase non-receptor type 1 (Homo sapiens); experiment: Partial reversible inhibition of human recombinant PTP1B expressed in Escherichia coli TB1 using p-nitrophenylphosphate as substrate assessed as residual activity at 25 times IC50 after 1 hr measured after 400 fold dilution; procedure, shortened: as §1
[15] = molecular target: T4, Tyrosine-protein phosphatase non-receptor type 1; experiment: Noncompetitive inhibition of human recombinant PTP1B expressed in Escherichia coli TB1 using p-nitrophenylphosphate as substrate by Double reciprocal plot analysis; procedure, shortened: as §2
[16] = molecular target: T1, Tyrosine-protein phosphatase non-receptor type 1 (Mus musculus); experiment: Inhibition of PTP1B in mouse C2C12 cells assessed as increase of 2-deoxy-D-1,2-[3H]-glucose at 25 uM after 90 mins by beta-scintillation counting; assay type: cell-based
Procedure, shortened: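 Serum-starved differentiated C2C12 myotubes treated 90 min with 25 µM compound (1.2% DMSO) or 30 min with 10 nM insulin, then 0.1 µCi 2-deoxy-D-[1,2-3H]glucose in Ringer-Hepes for 15 min at 37 °C; cold PBS wash, 0.2 M NaOH lysis, scintillation counting normalized to Bradford protein; three replicates.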

| Compound | inhibition [1] | IC50 [2] [nM] | Ratio IC50 [3] | Ratio IC50 [4] | Ratio IC50 [5] | Activity [6] [%] | viability at 2 h [7] [%] | IC50 [8] [nM] | Ki [9] [nM] | Ratio IC50 [10] | IC50 [11] [nM] | IC50 [12] [nM] | Ki [13] [nM] | Activity [14] [%] | Ki [15] [nM] | inhibition [16] |
| --- | --- | --- | --- | --- | --- | --- | --- | --- | --- | --- | --- | --- | --- | --- | --- | --- |
| COc1ccc(/C=C2\S/C(=N\c3ccccc3)N(Cc3ccc(C(=O)O)cc3)C2=O)cc1OCCc1ccccc1 | Active | 17200 | > 2 | 2 | > 2 | 80 | ≥ 80 | 1700 | 1500 | > 2 | 4300 | > 50000 |  |  |  |  |
| O=C(O)c1ccc(CN2C(=O)/C(=C/c3ccc(OCCc4ccccc4)cc3)S/C2=N\c2ccccc2)cc1 | Active | 4000 | > 2 |  | > 2 |  | ≥ 80 | 1500 |  | > 2 | 700 | 8900 | 500 | 50 |  |  |
| COc1cc(/C=C2\SC(=O)N(Cc3ccc(C(=O)O)cc3)C2=O)ccc1OCCc1ccccc1 | Active | 10800 | > 2 | 2 | > 2 | 80 | ≥ 80 | 1100 |  | > 2 | 3500 | > 50000 |  |  | 1400 | Active |
